This passage reports Activity and inhibition results from ChEMBL document CHEMBL1777755, “A new iridoid and effect on the rat aortic vascular smooth muscle cell proliferation of isolated compounds from Buddleja officinalis” (Bioorg Med Chem Lett, 2011).

Data set [1] relates to VSMC. In words: (§1) Antiproliferative activity against PDGF-BB-induced rat VSMC proliferation at 10 uM after 24 hrs by WST1 (CCK-8) assay. In kind it is functional. The procedure, abridged: (§2)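 Rat aortic VSMCs were seeded at 4 × 10^4 cells/well and grown 48 h in DMEM with 10% FBS. They were then held 24 h in serum-free medium with compounds (0–50 µM), then stimulated 24 h. The methods footnote gives the stimulus as 5% FBS; the figure legends give 25 ng/mL PDGF-BB. WST-1 was added at 22 h for 2 h, and OD read at 450 nm. AG1295 (1 µM) served as positive control; mean ± SD, n = 4.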

The subject of data set [2] is VSMC. As to the kind of experiment: (§3) Antiproliferative activity against PDGF-BB-induced rat VSMC proliferation at 50 uM after 24 hrs by WST1 (CCK-8) assay. In kind it is functional. The procedure, abridged:
as §2

Data set [3] can be described thus: Cytotoxicity against PDGF-BB-induced rat VSMC at 50 uM.
Data set [4] concerns VSMC. In words: Antiproliferative activity against PDGF-BB-induced rat VSMC proliferation after 24 hrs by WST1 (CCK-8) assay. Type of data set: functional. The procedure, abridged:
as §2
On the technique in general: Formazan colour is commonly taken as a measure of viable cells.

Data set [5] in a line: Antiproliferative activity against PDGF-BB-induced rat VSMC proliferation at 30 uM after 24 hrs by WST1 (CCK-8) assay. In kind it is functional. The procedure, abridged: as §2
A short description of data set [6]: as §1. In kind it is functional. In a few lines:
as §2

Data set [7] can be described thus: as §3. Type of data set: functional. The procedure, abridged: as §2

Structures are written as SMILES. The source made the active and inactive calls. The calls are words filed in the database; no cut-off is given here.

For `COc1cc(C(=O)O[C@@H]2C[C@](C)(O)[C@H]3[C@H](O[C@@H]4O[C@H](CO)[C@@H](O)[C@H](O)[C@H]4O)OC=C[C@H]32)ccc1O`, the outcome in data set [1] was inactive. The outcome in data set [2] was Active. Besides, the Activity result in data set [3] was “Non-toxic”; in data set [4], “Dose-dependent effect”.

For `C[C@@H]1O[C@@H](OC[C@H]2O[C@@H](OCCc3ccc(O)c(O)c3)[C@H](O)[C@@H](O[C@@H]3O[C@@H](C)[C@H](O)[C@@H](O)[C@H]3O)[C@@H]2OC(=O)/C=C/c2ccc(O)c(O)c2)[C@H](O)[C@H](O)[C@H]1O`, the outcome in data set [2] was inactive.

Regarding `C[C@@H]1O[C@@H](O[C@@H]2[C@@H](O)[C@H](OCCc3ccc(O)c(O)c3)O[C@H](CO)[C@H]2O)[C@H](O)[C@H](O)[C@H]1O`, the result in data set [2] was inactive.

For `C[C@@H]1O[C@@H](O[C@@H]2[C@@H](O)[C@H](OCCc3ccc(O)c(O)c3)O[C@H](CO)[C@H]2OC(=O)/C=C/c2ccc(O)c(O)c2)[C@H](O)[C@H](O)[C@H]1O`, the result in data set [2] was inactive.

Take `C[C@H]1O[C@H](O[C@@H]2[C@@H](O)[C@H](OCCc3ccc(O)c(O)c3)O[C@H](CO[C@H]3O[C@@H](CO)[C@H](O)[C@@H](O)[C@@H]3O)[C@H]2OC(=O)/C=C/c2ccc(O)c(O)c2)[C@@H](O)[C@@H](O)[C@@H]1O`: in data set [2], the outcome was inactive.

Take `OC[C@H]1O[C@@H](OCCc2ccc(O)cc2)[C@H](O)[C@@H](O)[C@@H]1O`: the outcome in data set [2] was inactive.

For the molecule `OC[C@H]1O[C@@H](OCCc2ccccc2)[C@H](O)[C@@H](O)[C@@H]1O`, the outcome in data set [2] was inactive.

`COc1ccc(-c2cc(=O)c3c(O)cc(O[C@@H]4O[C@H](CO[C@@H]5O[C@@H](C)[C@H](O)[C@@H](O)[C@H]5O)[C@@H](O)[C@H](O)[C@H]4O)cc3o2)cc1` [ACACIIN]: in data set [1], the result was inactive. Besides, the inhibition (usually the share of the control response that was lost under treatment) at 30 µM in data set [5] amounted to 21.2%. Besides, in data set [2], the outcome was Active. The Activity result in data set [3] was “Non-toxic”; in data set [4], “Dose-dependent effect”.

For `O=c1cc(-c2ccc(O)cc2)oc2cc(O)cc(O)c12` [APIGENIN], the outcome in data set [1] was inactive. Moreover, the Activity entry in data set [3] is reported as “Toxic”.

Turning to `C=C[C@](C)(O)CC/C=C(\C)CO[C@@H]1O[C@H](CO)[C@@H](O)[C@H](O)[C@H]1O` [BETULALBUSIDES A], the result in data set [1] was inactive. Moreover, the result in data set [2] was Active. Moreover, the figures for the Activity result in data set [3] and in data set [4] were “Non-toxic” and “Dose-dependent effect”, respectively.

In the case of `CO[C@@H]1C=C2[C@@H]3CC(C)(C)CC[C@]3(CO)[C@@H](O)C[C@@]2(C)[C@]2(C)CC[C@H]3[C@](C)(CO)[C@@H](O[C@@H]4O[C@H](C)[C@H](O)[C@H](O[C@@H]5O[C@H](CO)[C@@H](O[C@@H]6O[C@@H](C)[C@H](O)[C@@H](O)[C@H]6O)[C@H](O)[C@H]5O)[C@H]4O[C@@H]4O[C@H](CO)[C@@H](O)[C@H](O)[C@H]4O)CC[C@]3(C)[C@@H]12` [BUDDLEJASAPONIN IA], the Activity result in data set [3] is “Toxic”.

Regarding `C[C@H]1O[C@@H](O[C@H]2CC[C@@]3(C)[C@@H](CC[C@]4(C)[C@@H]3C=C[C@]35OC[C@@]6(CCC(C)(C)C[C@H]63)[C@@H](O)C[C@]54C)[C@]2(C)CO)[C@H](O)[C@@H](O[C@@H]2O[C@H](CO)[C@@H](O)[C@H](O)[C@H]2O)[C@H]1O[C@@H]1OC[C@@H](O)[C@H](O)[C@H]1O` [BUDDLEJASAPONIN III], the Activity entry in data set [3] is on record as “Toxic”.

Consider `CO[C@@H]1C=C2[C@@H]3CC(C)(C)CC[C@]3(OC)[C@@H](O)C[C@@]2(C)[C@]2(C)CC[C@H]3[C@](C)(CO)[C@@H](O[C@@H]4O[C@H](C)[C@H](O)[C@H](O[C@@H]5O[C@H](CO)[C@@H](O)[C@H](O)[C@H]5O)[C@H]4O[C@@H]4O[C@H](CO)[C@@H](O)[C@H](O)[C@H]4O)CC[C@]3(C)[C@@H]12` [BUDDLEJASAPONIN IVA], for which the Activity result in data set [3] is reported as “Toxic”.

`C[C@H]1O[C@@H](O[C@H]2CC[C@@]3(C)[C@@H](CC[C@]4(C)[C@@H]3C=C[C@]35OC[C@@]6(CCC(C)(C)C[C@H]63)[C@@H](O)C[C@]54C)[C@]2(C)CO)[C@H](O[C@@H]2O[C@H](CO)[C@@H](O)[C@H](O)[C@H]2O)[C@@H](O[C@@H]2O[C@H](CO)[C@@H](O)[C@H](O)[C@H]2O)[C@H]1O` [BUDDLEJASAPONIN IV]: the Activity entry in data set [3] is reported as “Toxic”.

`C[C@@H]1O[C@@H](O[C@H]2[C@H](O)[C@@H](O)[C@H](O[C@H]3[C@@H](O)[C@@H](C)O[C@@H](O[C@H]4CC[C@@]5(C)[C@@H](CC[C@]6(C)[C@@H]5C=C[C@]57OC[C@@]8(CCC(C)(C)C[C@H]85)[C@@H](O)C[C@]76C)[C@]4(C)CO)[C@@H]3O[C@@H]3O[C@H](CO)[C@@H](O)[C@H](O)[C@H]3O)O[C@@H]2CO)[C@H](O)[C@H](O)[C@H]1O` [BUDDLEJASAPONIN I]: in data set [3], the Activity result is “Toxic”.

As to `COc1ccc(/C=C/C(=O)O[C@@H]2[C@@H](OC(C)=O)[C@@H](O)[C@H](O[C@H]3[C@@H]4C=CO[C@@H](O[C@@H]5O[C@H](CO)[C@@H](O)[C@H](O)[C@H]5O)[C@@H]4[C@@]4(CO)O[C@@H]34)O[C@H]2C)cc1` [BUDDLEJOSIDE A4], the result in data set [1] was inactive. Moreover, the outcome in data set [2] was Active. In addition, the Activity entry in data set [3] is “Non-toxic”; in data set [4] it was “Dose-dependent effect”.

Take `C[C@@H]1O[C@@H](OC[C@H]2O[C@@H](Oc3cc(O)c4c(=O)cc(-c5ccc(O)cc5)oc4c3)[C@H](O)[C@@H](O)[C@@H]2O)[C@H](O)[C@H](O)[C@H]1O` [ISORHOIFOLIN]: in data set [1], the outcome was inactive. The inhibition at 30 µM in data set [5] came to 22.6%. For the same molecule, the result in data set [2] was Active. Further, the Activity result in data set [3] was “Non-toxic”; in data set [4] it was “Dose-dependent effect”.

Regarding `CO[C@H]1[C@@H]2C=CO[C@@H](O[C@@H]3O[C@H](CO)[C@@H](O)[C@H](O)[C@H]3O)[C@@H]2[C@@]2(CO)O[C@@H]12` [METHYLCATALPOL], in data set [2], the result was Active. The Activity result in data set [3] is “Non-toxic”; in data set [4], “Dose-dependent effect”.

In turn, `CO[C@H]1[C@@H]2C[C@@H]3OC[C@](O)([C@H]2[C@H](O[C@@H]2O[C@H](CO)[C@@H](O)[C@H](O)[C@H]2O)O3)[C@@H]1O` [METHYLSCUTELLOSIDE] returned an inhibition at 10 µM in data set [6] of 39.1%. This molecule showed an inhibition at 30 µM in data set [5] of 42%. In data set [7], this molecule returned an inhibition at 50 µM of 79.6%. Besides, the figures for the Activity entry in data set [3] and in data set [4] were “Non-toxic” and “Dose-dependent effect”, respectively.

Consider `CO[C@@H]1C=C2[C@@H]3CC(C)(C)CC[C@]3(CO)CC[C@@]2(C)[C@]2(C)CC[C@H]3[C@](C)(CO)[C@@H](O[C@@H]4O[C@H](C)[C@H](O)[C@H](O[C@@H]5O[C@H](CO)[C@@H](O[C@@H]6O[C@@H](C)[C@H](O)[C@@H](O)[C@H]6O)[C@H](O)[C@H]5O)[C@H]4O[C@@H]4O[C@H](CO)[C@@H](O)[C@H](O)[C@H]4O)CC[C@]3(C)[C@@H]12` [MIMENGOSIDE B], for which the Activity result in data set [3] is “Toxic”.
